Experimental findings from ChEMBL document CHEMBL3112444, “Synthesis and anticancer activity of focused compound libraries from the natural product lead, oroidin” (2014) are described below.

Assay [1] can be described thus: Cytotoxicity against mouse SMA cells assessed as growth inhibition at 25 uM after 72 hrs by MTT assay relative to control. It is filed as functional. Conditions: read-out: GI. An outline of the steps: (§1)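 Cells in logarithmic growth kept in DMEM with 10% FBS, 10 mM sodium bicarbonate, penicillin 100 IU/mL, glutamine 4 mM, at 37 °C under 5% CO2. Plated in duplicate at 2500–4000 cells/well. Compound (30 mM DMSO stock) added 24 h after plating. MTT read at 540 nm after 72 h exposure.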
On the technique in general: Tetrazolium dyes change colour on reduction, which living cells bring about.

The test system of assay [2] is MCF7. Kind of assay: Cytotoxicity against human MCF7 cells assessed as growth inhibition at 25 uM after 72 hrs by MTT assay relative to control. It is filed as functional. Conditions: MCF7, 72 h, read-out: GI. An outline of the steps: as §1
Assay [3] in a line: Cytotoxicity against human BE(2)-C cells assessed as growth inhibition after 72 hrs by MTT assay. Format: functional. An outline of the steps:
as §1

Assay [4] deals with A2780. Kind of assay: Cytotoxicity against human A2780 cells assessed as growth inhibition after 72 hrs by MTT assay. Format: functional. Conditions: A2780, 72 h. The method in brief: as §1
The nature of assay [5]: Cytotoxicity against human MIA cells assessed as growth inhibition at 25 uM after 72 hrs by MTT assay relative to control. It is filed as functional. The conditions noted are these: read-out: GI. The method in brief: as §1
Assay [6] deals with SW480. Kind of assay: Cytotoxicity against human SW480 cells assessed as growth inhibition at 25 uM after 72 hrs by MTT assay relative to control. Format: functional. The conditions noted are these: SW480, 72 h, read-out: GI. The method in brief:
as §1

Assay [7] is described as follows: Cytotoxicity against human SJ-G2 cells assessed as growth inhibition at 25 uM after 72 hrs by MTT assay relative to control. The conditions noted are these: SJ-G2, 72 h, read-out: GI. Format: functional. An outline of the steps:
as §1

Assay [8] relates to MCF7. Kind of assay: Cytotoxicity against human MCF7 cells assessed as growth inhibition after 72 hrs by MTT assay. Format: functional. Conditions: MCF7, 72 h. The method in brief: as §1
Assay [9] has as its system A-431. Kind of assay: Cytotoxicity against human A431 cells assessed as growth inhibition at 25 uM after 72 hrs by MTT assay relative to control. Format: functional. The conditions noted are these: A-431, 72 h, read-out: GI. An outline of the steps: as §1
Assay [10] is described as follows: Cytotoxicity against human H460 cells assessed as growth inhibition after 72 hrs by MTT assay. It is filed as functional. The conditions noted are these: NCI-H460, 72 h. The method in brief: as §1
In assay [11] the test system is A-431. Kind of assay: Cytotoxicity against human A431 cells assessed as growth inhibition after 72 hrs by MTT assay. It is filed as functional. The conditions noted are these: A-431, 72 h. An outline of the steps:
as §1

Assay [12] in a line: Cytotoxicity against human SJ-G2 cells assessed as growth inhibition after 72 hrs by MTT assay. It is filed as functional. Conditions: SJ-G2, 72 h. The method in brief:
as §1

Assay [13] concerns SW480. Kind of assay: Cytotoxicity against human SW480 cells assessed as growth inhibition after 72 hrs by MTT assay. It is filed as functional. The conditions noted are these: SW480, 72 h. The method in brief:
as §1

Assay [14] can be described thus: Cytotoxicity against human MIA cells assessed as growth inhibition after 72 hrs by MTT assay. It is filed as functional. The method in brief: as §1
For assay [15], the system named is HT-29. Kind of assay: Cytotoxicity against human HT-29 cells assessed as growth inhibition after 72 hrs by MTT assay. It is filed as functional. The conditions noted are these: HT-29, 72 h. An outline of the steps:
as §1

Assay [16] relates to DU-145. Kind of assay: Cytotoxicity against human DU145 cells assessed as growth inhibition at 25 uM after 72 hrs by MTT assay relative to control. Format: functional. The conditions noted are these: DU-145, 72 h, read-out: GI. The method in brief: as §1
Assay [17] can be described thus: Cytotoxicity against mouse SMA cells assessed as growth inhibition after 72 hrs by MTT assay. It is filed as functional. The method in brief: as §1
Assay [18] is described as follows: Cytotoxicity against human H460 cells assessed as growth inhibition at 25 uM after 72 hrs by MTT assay relative to control. Format: functional. Conditions: NCI-H460, 72 h, read-out: GI. The method in brief: as §1
Assay [19] is described as follows: Cytotoxicity against human U87 cells assessed as growth inhibition after 72 hrs by MTT assay. It is filed as functional, U-87MG ATCC. The conditions noted are these: U-87 MG. The method in brief: as §1
Assay [20] deals with A2780. Kind of assay: Cytotoxicity against human A2780 cells assessed as growth inhibition at 25 uM after 72 hrs by MTT assay relative to control. Format: functional. Conditions: A2780, 72 h, read-out: GI. The method in brief: as §1
Assay [21] is described as follows: Cytotoxicity against human BE(2)-C cells assessed as growth inhibition at 25 uM after 72 hrs by MTT assay relative to control. It is filed as functional. The conditions noted are these: read-out: GI. The method in brief: as §1
In assay [22] the test system is HT-29. Kind of assay: Cytotoxicity against human HT-29 cells assessed as growth inhibition at 25 uM after 72 hrs by MTT assay relative to control. Format: functional. The conditions noted are these: HT-29, 72 h, read-out: GI. An outline of the steps:
as §1

Assay [23] is described as follows: Cytotoxicity against human U87 cells assessed as growth inhibition at 25 uM after 72 hrs by MTT assay relative to control. It is filed as functional, U-87MG ATCC. The conditions noted are these: U-87 MG, read-out: GI. The method in brief:
as §1

The subject of assay [24] is DU-145. Kind of assay: Cytotoxicity against human DU145 cells assessed as growth inhibition after 72 hrs by MTT assay. Format: functional. Conditions: DU-145, 72 h. The method in brief: as §1

Each structure is given as a SMILES string.

One may read the GI50 as the concentration that inhibits growth by half. Take `O=C(NCc1ccccc1)c1cc(Br)c(Br)[nH]1`: the inhibition of growth at 25 µM in assay [1] is 61%; with MCF7 [2], more than 100%; in [5] it was 33%; with SW480 [6] it was 33%; in assay [7], 95%; in the assay with A-431 [9], 56%. The inhibition of growth at 25 µM with DU-145 [16] is 52%; in assay [18] it was 43%; in the assay with A2780 [20], 84%; in assay [21], more than 100%; with HT-29 [22], more than 100%; in assay [23] it was 31%. The 50% growth inhibitory concentration (GI50) in assay [3] was 4.8 µM; with A2780 [4], 14 µM; with MCF7 [8] it was 11 µM; in assay [10], 35 µM; in the assay on A-431 [11], 22 µM; in assay [12], 11 µM. Further, the 50% growth inhibitory concentration (GI50) is more than 50 µM in the assay with SW480 [13]; more than 50 µM in assay [14]; 4.6 µM with HT-29 [15]; 25 µM in assay [17]; more than 50 µM in assay [19]; 33 µM in the assay on DU-145 [24].

`O=C(NCc1ccc(-c2ccccc2)cc1)c1cc(Br)c(Br)[nH]1`: the inhibition of growth at 25 µM in assay [1] turned out to be 59%; with MCF7 [2], 70%; in assay [5], 82%; in the assay on SW480 [6] it was 97%; in [7], 17%; in the assay on A-431 [9], 90%. Further, the inhibition of growth at 25 µM in the assay on DU-145 [16] worked out at 64%; in assay [18] it was 61%; in the assay with A2780 [20], 66%; in assay [21] it was 57%; in the assay with HT-29 [22], 78%; in assay [23], 58%. The GI50 in assay [3] was 4.2 µM; in the assay with A2780 [4], 6.4 µM; with MCF7 [8] it was 3.1 µM; in [10], 21 µM; with A-431 [11], 3.7 µM; in [12], more than 50 µM. Besides, the GI50 with SW480 [13] was 2.4 µM; in [14], 3.4 µM; in the assay with HT-29 [15] it was 3.4 µM; in assay [17], 17 µM; in assay [19] it was more than 50 µM; in the assay with DU-145 [24], 2.6 µM.

For the compound `O=C(NCCc1ccc2ccccc2c1)c1ccc[nH]1`, the inhibition of growth at 25 µM in assay [1] worked out at 16%; in the assay with MCF7 [2] it was 23%; in assay [5] it was 20%; in the assay on SW480 [6], 3%; in assay [7], 8%; in the assay on A-431 [9] it was 8%. Further, the inhibition of growth at 25 µM with DU-145 [16] is 20%; in [18], 23%; in the assay on A2780 [20] it was 13%; in assay [21], less than 0%; in the assay with HT-29 [22] it was 19%; in assay [23], less than 1%.

Consider `O=C(NCCCCc1ccccc1)c1ccc[nH]1`, for which the inhibition of growth at 25 µM is 6% in [1]; 23% in the assay on MCF7 [2]; 15% in assay [5]; less than 0% in the assay on SW480 [6]; 8% in assay [7]; 12% with A-431 [9]. Moreover, the inhibition of growth at 25 µM is 10% in the assay on DU-145 [16]; 11% in assay [18]; 13% in the assay with A2780 [20]; less than 0% in assay [21]; 16% with HT-29 [22]; less than 0% in assay [23].

Take `O=C(NCCc1ccccc1)c1cc(Br)c(Br)[nH]1`: the inhibition of growth at 25 µM in [1] amounted to 53%; in the assay on MCF7 [2], 70%; in assay [5], 19%; in the assay on SW480 [6], 1%; in [7], 22%; with A-431 [9], 7%. In addition, the inhibition of growth at 25 µM in the assay on DU-145 [16] was less than 0%; in assay [18], 19%; in the assay with A2780 [20], 58%; in assay [21], 62%; in the assay on HT-29 [22], 46%; in [23], less than 0%.

For the compound `O=C(NCCc1c[nH]cn1)c1cc(Br)c(Br)[nH]1`, the inhibition of growth at 25 µM was 18% in [1]; 23% with MCF7 [2]; 20% in assay [5]; 12% in the assay on SW480 [6]; 11% in assay [7]; 2% in the assay on A-431 [9]. For the same compound, the inhibition of growth at 25 µM in the assay on DU-145 [16] was less than 0%; in [18] it was 35%; in the assay with A2780 [20], 37%; in [21], 13%; in the assay with HT-29 [22], 11%; in assay [23], 5%.

As to `CCc1ccc(CCNC(=O)c2cc(Br)c(Br)[nH]2)cc1`, the inhibition of growth at 25 µM in assay [1] was 79%; with MCF7 [2] it was 88%; in assay [5], 31%; in the assay with SW480 [6], 5%; in assay [7], 22%; in the assay with A-431 [9] it was 22%. Also, the inhibition of growth at 25 µM in the assay on DU-145 [16] was found to be 7%; in assay [18] it was 23%; with A2780 [20] it was 67%; in assay [21] it was 20%; in the assay with HT-29 [22], 81%; in assay [23], 6%.

As to `COc1ccc(CNC(=O)c2ccc[nH]2)cc1`, the inhibition of growth at 25 µM in [1] was less than 0%; with MCF7 [2] it was 5%; in assay [5], 6%; with SW480 [6] it was 10%; in [7], less than 0%; in the assay on A-431 [9], less than 0%. The inhibition of growth at 25 µM in the assay with DU-145 [16] was 8%; in [18], 2%; in the assay on A2780 [20], 6%; in [21] it was less than 0%; in the assay with HT-29 [22], 3%; in assay [23] it was less than 0%.

Consider `CCc1ccc(CCNC(=O)c2ccc[nH]2)cc1`, for which the inhibition of growth at 25 µM in [1] was 8%; in the assay with MCF7 [2], 19%; in [5], 12%; with SW480 [6] it was less than 0%; in assay [7] it was less than 0%; with A-431 [9] it was 0%. Also, the inhibition of growth at 25 µM with DU-145 [16] is 1%; in [18] it was 3%; in the assay with A2780 [20], less than 0%; in assay [21], less than 0%; in the assay on HT-29 [22], 22%; in assay [23], 0%.

Regarding `O=C(NCCc1ccccc1)c1ccc[nH]1`, the inhibition of growth at 25 µM was 7% in [1]; 7% in the assay on MCF7 [2]; less than 0% in [5]; 9% in the assay on SW480 [6]; 2% in assay [7]; 5% with A-431 [9]. For the same compound, the inhibition of growth at 25 µM is 5% in the assay on DU-145 [16]; 5% in assay [18]; 6% in the assay with A2780 [20]; less than 0% in assay [21]; 9% in the assay on HT-29 [22]; 9% in assay [23].
